The test system of experiment [1] is Rattus norvegicus. Briefly: Tested for antiallergy activity in rat passive cutaneous anaphylaxis (PCA) test at 32 mg/kg administered perorally. The experiment is classed as functional. The conditions noted are these: route oral.
Experiment [2] concerns Rattus norvegicus. Kind of experiment: Anti-allergy activity test in rat passive cutaneous anaphylaxis (PCA) test at 16 mg/kg administered intraperitoneally. The experiment is classed as functional. The conditions noted are these: ip, route intraperitoneal. A digest of the protocol: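 Rats given the compound intraperitoneally at 16 mg/kg in the passive cutaneous anaphylaxis model. The read-out is percent inhibition of the cutaneous anaphylactic response, and some entries carry p values.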

In experiment [3] the test system is Rattus norvegicus. Briefly: Inhibitory dose administered perorally against anaphylactic bronchospasm in passively sensitized rats. The experiment is classed as functional. The conditions noted are these: Bronchiole, po, read-out: ID50.
Experiment [4] has as its system Rattus norvegicus. Kind of experiment: Tested for antiallergy activity in rat passive cutaneous anaphylaxis (PCA) test at 32 mg/kg administered perorally; In active. The class given is functional, organism-based. Details: dose 32 mg/kg.
In experiment [5] the test system is Rattus norvegicus. Briefly: Tested for antiallergy activity in rat passive cutaneous anaphylaxis (PCA) test at 32 mg/kg administered perorally; pretreatment time is 30 min. The experiment is classed as functional. The conditions noted are these: route oral.
The subject of experiment [6] is Rattus norvegicus. Kind of experiment: Percentage inhibition at 8 mg/kg administered intraperitoneally in rat passive cutaneous anaphylaxis (PCA) test, p<0.001. The experiment is classed as functional. The conditions noted are these: ip, route intraperitoneal.
Experiment [7] has as its system Rattus norvegicus. Kind of experiment: Tested for antiallergy activity in rat passive cutaneous anaphylaxis (PCA) test at 32 mg/kg administered perorally; 30 minute pretreatment time. The class given is functional. The conditions noted are these: route oral.
Experiment [8] has as its system Rattus norvegicus. Briefly: Tested for antiallergy activity in rat passive cutaneous anaphylaxis (PCA) test at 32 mg/kg administered perorally; 10 min pretreatment time. The class given is functional. The conditions noted are these: route oral.

Structures are written as SMILES. The source made the active and inactive calls. The calls are words filed in the database; no cut-off is given here.

The record followed here is ChEMBL document CHEMBL1122348, “(E)-3-(4-Oxo-4H-quinazolin-3-yl)-2-propenoic acids, a new series of antiallergy agents” (1983).

In turn, `Cc1cc(C)c2ncn(/C=C/C(=O)O)c(=O)c2c1` returned an inhibition in vivo at 32 mg/kg in experiment [1] of 70%. In addition, the inhibition in vivo at 16 mg/kg in experiment [2] turned out to be 82%. Take `CSc1ccc2ncn(/C(C)=C/C(=O)O)c(=O)c2c1`: the inhibition in vivo at 16 mg/kg in experiment [2] amounted to 9%. Regarding `CSc1ccc2ncn(/C=C/C(=O)O)c(=O)c2c1` [TIACRILAST], the ED50 in experiment [3] is 0.02 mg/kg. The same compound showed an inhibition in vivo at 32 mg/kg in experiment [1] of 75%. In addition, the inhibition in vivo at 16 mg/kg in experiment [2] amounted to 87%.

The compound `O=C(O)/C=C/n1cnc2ccc(OCCO)cc2c1=O` registered an inhibition in vivo at 32 mg/kg in experiment [1] of 80%. The compound also displayed an inhibition in vivo at 16 mg/kg in experiment [2] of 67%. Turning to `COC(=O)/C=C/n1cnc2ccc(OC(C)C)cc2c1=O`, the inhibition in vivo at 16 mg/kg in experiment [2] worked out at 46%. On to `C[S+]([O-])c1ccc2ncn(/C=C/C(=O)O)c(=O)c2c1` (stereo not drawn), for which the inhibition in vivo at 32 mg/kg in experiment [1] came out at 48%. Also, 16 mg/kg produced 89% inhibition in vivo in experiment [2]. In experiment [2], `CS(=O)(=O)c1ccc2ncn(/C=C/C(=O)O)c(=O)c2c1` returned an inhibition in vivo at 16 mg/kg of 70%. As for `CCN(CC)CCOc1ccc2ncn(/C=C/C(=O)O)c(=O)c2c1`, in experiment [4], the inhibition result was “inactive”. Also, 16 mg/kg produced 16% inhibition in vivo in experiment [2]. In experiment [2], `COc1cccc2c(=O)n(/C=C/C(=O)O)cnc12` displayed an inhibition in vivo at 16 mg/kg of 82%. Further, the inhibition in vivo at 32 mg/kg in experiment [5] was 45%. In experiment [1], `CC(C)Oc1ccc2ncn(/C=C/C(=O)O)c(=O)c2c1` returned an inhibition in vivo at 32 mg/kg of 70%. Besides, the inhibition in vivo at 16 mg/kg in experiment [2] was 87%. `CC(C)Sc1ccc2ncn(/C=C/C(=O)O)c(=O)c2c1` showed an inhibition in vivo at 32 mg/kg in experiment [1] of 56%. In addition, testing at 16 mg/kg in experiment [2] gave an inhibition in vivo of 59%. In experiment [1], `O=C(O)/C=C/n1cnc2ccccc2c1=O` displayed an inhibition in vivo at 32 mg/kg of 55%.

In experiment [1], `O=C(O)c1cc(=O)c2c(OCC(O)COc3cccc4oc(C(=O)O)cc(=O)c34)cccc2o1` [CROMOLYN SODIUM] showed an inhibition in vivo at 32 mg/kg of 18%. For the same compound, in experiment [6], the inhibition in vivo at 8 mg/kg was 46%. `Cc1nc2ccc(C3CC3)cc2c(=O)n1/C=C/C(=O)O` had an inhibition in vivo at 16 mg/kg in experiment [2] of 39%. `COc1ccc2ncn(/C=C/C(=O)O)c(=O)c2c1` gave an inhibition in vivo at 32 mg/kg in experiment [1] of 23%. This compound came in with an inhibition in vivo at 16 mg/kg in experiment [2] of 49%.

Take `O=C(O)/C=C/n1cnc2ccc(Cl)cc2c1=O`: 32 mg/kg produced 49% inhibition in vivo in experiment [1]. The same compound came in with an inhibition in vivo at 16 mg/kg in experiment [2] of 79%. Turning to `CC(C)c1ccc2ncn(/C=C/C(=O)O)c(=O)c2c1`, the ED50 in experiment [3] was 0.05 mg/kg. The compound further gave an inhibition in vivo at 32 mg/kg in experiment [1] of 89%. The compound further returned an inhibition in vivo at 16 mg/kg in experiment [2] of 100%. For the compound `COc1cc(OC)c2ncn(/C=C/C(=O)O)c(=O)c2c1`, the inhibition in vivo at 32 mg/kg in experiment [7] stood at 31%. Also, in experiment [2], the inhibition in vivo at 16 mg/kg was determined as 81%. In experiment [2], `CSc1ccc2c(c1)C(=O)N(/C=C/C(=O)O)CN2` yielded an inhibition in vivo at 16 mg/kg of 53%.

With `COC(=O)/C=C/n1cnc2ccc(SC)cc2c1=O`, the inhibition in vivo at 16 mg/kg in experiment [2] came to 39%. Still for that read-out and setting: under `O=C(O)/C=C/n1cnc2ccc(O)cc2c1=O` stands 56%; under `CSc1ccc2ncn(/C=C\C(=O)O)c(=O)c2c1`, 11%. `O=C(O)/C=C/n1cnc2ccc(C3CC3)cc2c1=O`: the inhibition in vivo at 32 mg/kg in experiment [8] stood at 81%. The compound also returned an inhibition in vivo at 16 mg/kg in experiment [2] of 100%. For the compound `CSc1ccc2ncn(CCC(=O)O)c(=O)c2c1`, in experiment [2], 16 mg/kg produced 14% inhibition in vivo. Compound `CC(C)c1cc(C(C)C)c2ncn(/C=C/C(=O)O)c(=O)c2c1` came in with an inhibition in vivo at 32 mg/kg in experiment [1] of 91%. Testing at 16 mg/kg in experiment [2] gave an inhibition in vivo of 70%. For `COc1cc2ncn(/C=C/C(=O)O)c(=O)c2cc1OC`, in experiment [2], testing at 16 mg/kg gave an inhibition in vivo of 88%.

What is called inhibition in vivo is the change of the read-out against control, counted positive when it falls.
